Results published in ChEMBL document CHEMBL1151690, “The design, synthesis, and anti-tumor mechanism study of N-phosphoryl amino acid modified resveratrol analogues” (Bioorg Med Chem, 2008).
The source made the active and inactive calls. No cut-off for these calls is given here.

Tests used:
[1] = Antiproliferative activity against human CNE1 cells after 72 hrs by MTT assay; type: functional, cell-based; settings: CNE
Procedure, shortened: (§1)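 MTT assay. Cells were grown in DMEM with 10% FBS, penicillin and streptomycin at 37 °C in 5% CO2, seeded in 96-well plates and exposed to compounds at 0.5–100 μM for 72 h. They were then given MTT (5 mg/ml) for 4 h, the formazan was dissolved in DMSO and A595 was read. IC50 is the mean ± SEM of three experiments.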

[2] = (§2) Antiproliferative activity against human CNE2 cells after 72 hrs by MTT assay; type: functional, cell-based; settings: CNE-2, 72 h; procedure, shortened: as §1
CNE-2 [3] = assay: Induction of apoptosis in human CNE2 cells assessed as early stage apoptotic cell count at 10 uM after 24 hrs by Annexin-V-FITC/PI binding assay; type: functional
Procedure, shortened: (§3)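 CNE-2 cells were treated at 5, 10, 25 or 50 μM for 24 h, collected, washed in ice-cold PBS, stained with Annexin-V-FITC and PI, and analysed by flow cytometry. Annexin-V+/PI− cells were counted as early apoptotic and double-positive cells as late apoptotic.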

CNE-2 [4] = assay: Induction of apoptosis in human CNE2 cells assessed as late stage apoptotic cell count at 50 uM after 24 hrs by Annexin-V-FITC/PI binding assay; type: functional; procedure, shortened: as §3
HeLa = assay: Antiproliferative activity against human HeLa cells after 72 hrs by MTT assay; type: functional, cell-based
Procedure, shortened: (§4)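 IC50 from 72 h of compound treatment, reported as the mean ± SEM of three experiments, with significance set at P < 0.05.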

CNE-2 [5] = assay: Induction of apoptosis in human CNE2 cells assessed as caspase 3-mediated PARP cleavage at 50 uM after 24 hrs by enhanced chemiluminescence detection; type: functional, cell-based
Procedure, shortened: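 CNE-2 cells were treated at 50 μM for 24 h and lysed on ice for 30 min in Tris/EDTA/NaCl/SDS/Triton/deoxycholate/PMSF buffer. Cytosolic protein (25 μg, 15,000g supernatant) was run on 12% SDS-PAGE and blotted to nitrocellulose. Blots were probed with anti-PARP (1:1000) in milk block, and the 89 kDa cleaved band was detected by ECL.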

[6] = Cell cycle arrest in human CNE2 cells assessed as accumulation at sub-G0-G1 phase visualized by propidium iodide staining at 50 uM after 24 hrs by flow cytometry; type: functional, cell-based; settings: CNE-2
Procedure, shortened: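 CNE-2 cells were treated at 50 μM for 24 h, stained with propidium iodide and analysed by flow cytometry of DNA-content histograms. Apoptotic events were scored as the sub-G0–G1 population, and the cell-cycle phase distribution was also recorded.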

CNE-2 [7] = assay: Antiproliferative activity against human CNE2 cells at 3.45 uM by MTT assay; type: functional, cell-based; settings: TDE = time-dependent effect
CNE-2 [8] = assay: Induction of apoptosis in human CNE2 cells assessed as late stage apoptotic cell count at 5 uM after 24 hrs by Annexin-V-FITC/PI binding assay; type: functional; procedure, shortened: as §3
CNE-2 [9] = assay: Induction of apoptosis in human CNE2 cells assessed as DNA fragmentation at 50 uM after 24 hrs by agarose gel electrophoresis; type: functional, cell-based
Procedure, shortened: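 CNE-2 cells were treated at 50 μM for 24 h, with untreated cells as control. DNA was obtained by standard digestion and organic extraction, run on a 2% agarose gel and stained with ethidium bromide to detect ladders.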

K562 = assay: Antiproliferative activity against human K-562 cells after 72 hrs by MTT assay; type: functional, cell-based; settings: K562, 72 h; procedure, shortened: as §4
CNE-2 [10] = assay: Induction of apoptosis in human CNE2 cells assessed as early stage apoptotic cell count at 25 uM after 24 hrs by Annexin-V-FITC/PI binding assay; type: functional; procedure, shortened: as §3
CNE-2 [11] = assay: Induction of apoptosis in human CNE2 cells assessed as early stage apoptotic cell count at 50 uM after 24 hrs by Annexin-V-FITC/PI binding assay; type: functional; procedure, shortened: as §3
CNE-2 [12] = assay: Induction of apoptosis in human CNE2 cells assessed as early stage apoptotic cell count at 5 uM after 24 hrs by Annexin-V-FITC/PI binding assay; type: functional; procedure, shortened: as §3
CNE-2 [13] = assay: Induction of apoptosis in human CNE2 cells assessed as intracellular ROS production visualized by DCFH-DA after 30 hrs by FACS analysis; type: functional, cell-based
Procedure, shortened: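 CNE-2 cells were treated at 50 μM for 0–30 h (0, 2, 4, 6, 8, 13, 19, 24, 30 h), trypsinized, centrifuged and PBS-washed. They were loaded with DCFH-DA (10 μM) at 37 °C for 30 min, and the percentage of cells with higher DCF fluorescence was measured by FACS.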

CNE-2 [14] = assay: Induction of apoptosis in human CNE2 cells assessed as increase in caspase 9 activity at 50 uM upto 24 hrs; type: functional, cell-based
Procedure, shortened: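 CNE-2 cells were treated at 50 μM for 0, 2, 4, 8, 14 and 24 h, trypsinized, PBS-washed and lysed on ice for 15 min. Lysates were spun at 20,000g at 4 °C, and 0.1 mg protein (Bradford) was incubated with Ac-LEHD-pNA for 2 h at 37 °C. pNA release was recorded at A405.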

CNE-2 [15] = assay: Induction of apoptosis in human CNE2 cells assessed as late stage apoptotic cell count at 25 uM after 24 hrs by Annexin-V-FITC/PI binding assay; type: functional; procedure, shortened: as §3
CNE-2 [16] = assay: as §2; type: functional, cell-based; procedure, shortened: as §1
CNE-2 [17] = assay: Induction of apoptosis in human CNE2 cells assessed as late stage apoptotic cell count at 10 uM after 24 hrs by Annexin-V-FITC/PI binding assay; type: functional; procedure, shortened: as §3
CNE-2 [18] = assay: Antiproliferative activity against human CNE2 cells at 5.06 uM by MTT assay; type: functional, cell-based; settings: TDE = time-dependent effect
CNE-2 [19] = assay: Antiproliferative activity against human CNE2 cells at 9.86 uM by MTT assay; type: functional, cell-based; settings: TDE = time-dependent effect
Procedure, shortened: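 CNE-2 nasopharyngeal carcinoma cells were grown in DMEM with 10% FBS and penicillin/streptomycin at 37 °C under 5% CO2. Cells were seeded in 96-well plates and exposed to compound at 0.5–100 µM for 24, 48 or 72 h; tabulated values are from 72 h. MTT (5 mg/ml) was added for 4 h, formazan dissolved in DMSO, A595 read. IC50 reported as mean ± SEM, three experiments.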

CNE-2 [20] = assay: Antiproliferative activity against human CNE2 cells at 5.19 uM by MTT assay; type: functional, cell-based; settings: TDE = time-dependent effect

In the case of `Oc1ccc(/C=C/c2cc(O)cc(O)c2)cc1` [RESVERATROL], the IC50 [1] is reported as 67.6 µM and the IC50 [2] is reported as 52.3 µM.
`CC(C)OP(=O)(N[C@@H](Cc1ccccc1)C(=O)Nc1ccc(/C=C/c2ccccc2)cc1)OC(C)C` showed an IC50 [1] of 83.7 µM and an IC50 [2] of 92.1 µM.
For `COc1cc(/C=C/c2ccc(NC(=O)CCCCNP(=O)(OC(C)C)OC(C)C)cc2)cc(OC)c1`, the Activity (CNE-2 [3]) was 16.24%, the Activity (CNE-2 [4]) was 66.79% and the IC50 (HeLa) was 5.62 µM. For the same compound, the Activity (CNE-2 [5]) was “Active”, the Activity [6] was 91.6% and the Activity (CNE-2 [7]) was “tde”. For the same compound, the Activity (CNE-2 [8]) was 9.86%, the Activity (CNE-2 [9]) was “Active” and the IC50 (K562) was 5.32 µM. It also gave an Activity (CNE-2 [10]) of 21.24%, an IC50 [1] of 5.67 µM and an Activity (CNE-2 [11]) of 18.78%. The Activity (CNE-2 [12]) was 6.45%, the Activity (CNE-2 [13]) was “Active” and the Activity (CNE-2 [14]) was “Active”. The Activity (CNE-2 [15]) was 41.12%, the IC50 [2] was 3.45 µM and the Activity (CNE-2 [16]) was “Dose-dependent effect”. For the same compound, the Activity (CNE-2 [17]) was 22.51%.
Compound `CC(C)OP(=O)(N[C@H](C(=O)Nc1ccc(/C=C/c2ccccc2)cc1)C(C)C)OC(C)C` has an IC50 [1] of 49.3 µM and an IC50 [2] of 128 µM.
Compound `Nc1ccc(/C=C/c2ccccc2)cc1` [(E)-4-STYRYLANILINE] has an IC50 [1] of 54.5 µM and an IC50 [2] of 98.7 µM.
Compound `COc1cc(/C=C/c2ccc(NC(=O)CCCNP(=O)(OC(C)C)OC(C)C)cc2)cc(OC)c1` has an IC50 [1] of 12.3 µM and an IC50 [2] of 15.2 µM.
In the case of `CC(C)OP(=O)(NCCCC(=O)Nc1ccc(/C=C/c2ccccc2)cc1)OC(C)C`, the IC50 [1] is reported as 9.03 µM and the IC50 [2] is reported as 6.47 µM.
For `COc1cc(/C=C/c2ccc(NC(=O)[C@H](Cc3ccccc3)NP(=O)(OC(C)C)OC(C)C)cc2)cc(OC)c1`, the IC50 [1] was 43.4 µM and the IC50 [2] was 9.83 µM.
For `COc1cc(/C=C/c2ccc(NC(=O)CCCCCNP(=O)(OC(C)C)OC(C)C)cc2)cc(OC)c1`, the IC50 (HeLa) was 6.41 µM, the Activity (CNE-2 [5]) was “Active” and the Activity [6] was 57%. The Activity (CNE-2 [18]) was “tde”, the Activity (CNE-2 [9]) was “Active” and the IC50 (K562) was 6.89 µM. The IC50 [1] was 6.37 µM, the IC50 [2] was 5.06 µM and the Activity (CNE-2 [16]) was “Dose-dependent effect”.
`COc1cc(/C=C/c2ccc(NC(=O)CCNP(=O)(OC(C)C)OC(C)C)cc2)cc(OC)c1` gave an IC50 [1] of 10.1 µM and an IC50 [2] of 8.19 µM.
For `CC(C)OP(=O)(OC(C)C)N1CCC[C@H]1C(=O)Nc1ccc(/C=C/c2ccccc2)cc1`, the IC50 [1] was 10.1 µM and the IC50 [2] was 12.2 µM.
For `COc1cc(/C=C/c2ccc(NC(=O)[C@@H]3CCCN3P(=O)(OC(C)C)OC(C)C)cc2)cc(OC)c1`, the IC50 (HeLa) was 9.53 µM, the Activity (CNE-2 [5]) was “Active” and the Activity [6] was 32.1%. For the same compound, the Activity (CNE-2 [9]) was “Active”, the IC50 (K562) was 9.15 µM and the IC50 [1] was 8.11 µM. The Activity (CNE-2 [19]) was “tde”, the IC50 [2] was 9.86 µM and the Activity (CNE-2 [16]) was “Dose-dependent effect”.
Work on `CC(C)OP(=O)(N[C@@H](C)C(=O)Nc1ccc(/C=C/c2ccccc2)cc1)OC(C)C` yielded an IC50 [1] of 25.4 µM and an IC50 [2] of 12.8 µM.
For `CC(C)OP(=O)(NCCCCCC(=O)Nc1ccc(/C=C/c2ccccc2)cc1)OC(C)C`, the IC50 [1] was 8.58 µM and the IC50 [2] was 24.3 µM.
Work on `COc1cc(/C=C/c2ccc(NC(=O)CNP(=O)(OC(C)C)OC(C)C)cc2)cc(OC)c1` yielded an IC50 [1] of 8.91 µM and an IC50 [2] of 7.12 µM.
`COc1cc(/C=C/c2ccc(NC(=O)[C@@H](NP(=O)(OC(C)C)OC(C)C)C(C)C)cc2)cc(OC)c1` showed an IC50 [1] of 116 µM and an IC50 [2] of 77.4 µM.
With `COc1cc(/C=C/c2ccc(NC(=O)[C@H](C)NP(=O)(OC(C)C)OC(C)C)cc2)cc(OC)c1` the IC50 [1] was 29.2 µM and the IC50 [2] was 11.7 µM.
For `CC(C)C[C@H](NP(=O)(OC(C)C)OC(C)C)C(=O)Nc1ccc(/C=C/c2ccccc2)cc1`, the IC50 [1] was 54.3 µM and the IC50 [2] was 65.6 µM.
Compound `CC(C)OP(=O)(NCCC(=O)Nc1ccc(/C=C/c2ccccc2)cc1)OC(C)C` has an IC50 [1] of 29.8 µM and an IC50 [2] of 6.81 µM.
`COc1cc(/C=C/c2ccc(NC(=O)[C@H](CC(C)C)NP(=O)(OC(C)C)OC(C)C)cc2)cc(OC)c1` showed an IC50 [1] of 55.3 µM and an IC50 [2] of 14.3 µM.
In the case of `CC(C)OP(=O)(NCCCCC(=O)Nc1ccc(/C=C/c2ccccc2)cc1)OC(C)C`, the IC50 (HeLa) is reported as 9.75 µM, the Activity (CNE-2 [5]) is reported as “Active” and the Activity [6] is reported as 45.3%. For the same compound, the Activity (CNE-2 [9]) was “Active”, the IC50 (K562) was 9.58 µM and the Activity (CNE-2 [20]) was “tde”. The IC50 [1] was 6.36 µM, the IC50 [2] was 5.19 µM and the Activity (CNE-2 [16]) was “Dose-dependent effect”.
In the case of `CC(C)OP(=O)(NCC(=O)Nc1ccc(/C=C/c2ccccc2)cc1)OC(C)C`, the IC50 [1] is reported as 7.5 µM and the IC50 [2] is reported as 7.01 µM.
